For orientation: inhibition means the change of the read-out against control, counted positive when it falls. High values mean strong suppression, low ones little suppression.

What all share (assay type): protein assay
In experiment [1] the target is T1, Heart phosphodiesterase (Bos taurus, UniProt Q01061+P14100+E1BN64). The experiment can be described thus: Inhibition of bovine heart cAMP-phosphodiesterase (Insoluble).
In experiment [2] the target is T1, Heart phosphodiesterase. The experiment can be described thus: Inhibition of cAMP phosphodiesterase in bovine heart. The note with it: for IC50: read-out: I50. The gist of the method:
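I50 taken from a plot of uninhibited over inhibited velocity (V0/V) against inhibitor concentration, read where V0/V = 2. At least five inhibitor concentrations giving 25–75% inhibition were tested per inhibitor.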

For experiment [3], the target named is Heart phosphodiesterase (Bos taurus) (UniProt Q01061+P14100+E1BN64). The experiment can be described thus: Percent inhibition of bovine heart cAMP-phosphodiesterase at 10-20 uM.

Structures are written as SMILES.

For `CCC1C(=O)N(CC2CC2)c2sc3cc(C)c(C)cc3[n+]2C1=O` (stereo not given), the I50 result on Heart phosphodiesterase [1] is on record as “Insoluble”.

As to `CC(C)C1C(=O)N(CC2CC2)c2sc3ccccc3[n+]2C1=O` (stereo not given), the I50 entry at Heart phosphodiesterase [1] is “Insoluble”.

With `Cn1c(=O)c2nc[nH]c2n(C)c1=O` [THEOPHYLLINE], on Heart phosphodiesterase [2], the IC50 came out at 412 µM.

`CCC1C(=O)N(CC2CCCC2)c2sc3ccccc3[n+]2C1=O` (stereo not given) had an I50 at Heart phosphodiesterase [2] of 102 µM.

For the compound `CCOc1ccc2c(c1)sc1[n+]2C(=O)C(CC)C(=O)N1CC1CCCCC1` (stereo not given), the I50 at Heart phosphodiesterase [2] was found to be 8 µM. The same compound displayed an inhibition in experiment [3] of 40%.

As to `COC(=O)c1cc(=O)n2c(sc3ccccc32)c1C(=O)OC`, the I50 result at Heart phosphodiesterase [1] is “Insoluble”.

`CCC1C(=O)N(CC)c2sc3ccccc3[n+]2C1=O` (stereo not given): at Heart phosphodiesterase [2], the IC50 came to 153 µM.

With `CCOc1ccc2c(c1)sc1[n+]2C(=O)C(CC)C(=O)N1CC1CC1` (stereo not given), at Heart phosphodiesterase [2], the I50 was 69 µM.

As for `CCC1C(=O)N=C2Sc3ccccc3N2C1=O` (stereo not given), the I50 at Heart phosphodiesterase [2] came out at 467 µM.
